Test results: ChEMBL document CHEMBL5154895, “Mechanistic Studies and In Vivo Efficacy of an Oxadiazole-Containing Antibiotic” (J Med Chem, 2022)
Converted amounts (≈) assume the structure as drawn.

Tests used:
Staphylococcus aureus [1] = test: Antibacterial activity against Staphylococcus aureus MRSA ATCC 33592 assessed as inhibition of bacterial growth incubated for 18 to 20 hrs by broth microdilution method; type: functional; conditions: time 18-20 hrs
How it was run: (§1)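 Broth microdilution per CLSI. Inoculum at 0.5 McFarland, diluted in cation-adjusted Mueller Hinton broth to about 5 × 10^5 CFU/mL. Serial compound dilutions incubated aerobically at 37° C for 18–20 hours. MIC taken as the lowest concentration completely inhibiting visible growth.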

Staphylococcus aureus [2] = test: Antibacterial activity against Staphylococcus aureus ATCC 25923 assessed as inhibition of bacterial growth incubated for 18 to 20 hrs by broth microdilution method; type: functional; conditions: time 18-20 hrs; how it was run: as §1
[3] = In vivo antibacterial activity against methicillin-resistant Staphylococcus aureus USA300 infected in Balb/c mouse model assessed as reduction in bacterial infection in skin wounds administered topically twice daily 2 days post infection and measured after 5 days post compound treatment by CFU counting; set-up: scale not given: the % may be the effect or the level left; conditions: time 5 day
[4] = Toxicity in Balb/c mouse infected with methicillin-resistant Staphylococcus aureus USA300 assessed as hemorrhage administered topically twice daily 2 days post infection and measured after 5 days post compound treatment by H and E staining based histopathological analysis; conditions: in vivo, topical_or_ocular, 120 h, time 5 day
How it was run: (§2)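 MRSA USA300-infected punch wounds in mice, n=5. Topical 2% agent or petroleum jelly vehicle twice daily from day 2 for 5 days. The left wound was formalin-fixed, cut into 4-μm sections and H&E-stained. Whole slides were scanned and assessed by a board-certified veterinary pathologist for necrosis, inflammation, haemorrhage and related features.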

[5] = Toxicity in Balb/c mouse infected with methicillin-resistant Staphylococcus aureus USA300 assessed as necrosis administered topically twice daily 2 days post infection and measured after 5 days post compound treatment by H and E staining based histopathological analysis; conditions: in vivo, topical_or_ocular, 120 h, time 5 day; how it was run: as §2
[6] = Toxicity in Balb/c mouse infected with methicillin-resistant Staphylococcus aureus USA300 assessed as chronic inflammatory response administered topically twice daily 2 days post infection and measured after 5 days post compound treatment by H and E staining based histopathological analysis; conditions: in vivo, topical_or_ocular, 120 h, time 5 day; how it was run: as §2
[7] = Toxicity in Balb/c mouse infected with methicillin-resistant Staphylococcus aureus USA300 assessed as chronic inflammatory response at 25 mg/kg, ip administered 2 days post infection twice daily and measured after 5 days post compound treatment by H and E staining based histopathological analysis; type: organism-based; conditions: in vivo, 120 h, time 5 day
[8] = In vivo antibacterial activity against methicillin-resistant Staphylococcus aureus USA300 infected Balb/c mouse model assessed as reduction in bacterial infection in skin wounds at 25 mg/kg , ip administered 2 days post infection once daily and measured after 5 days post compound treatment by histopathological analysis; set-up: scale not given: the % may be the effect or the level left; conditions: time 5 day
[9] = Toxicity in Balb/c mouse infected with methicillin-resistant Staphylococcus aureus USA300 assessed as necrosis at 25 mg/kg, ip administered 2 days post infection twice daily and measured after 5 days post compound treatment by H and E staining based histopathological analysis; type: organism-based; conditions: in vivo, 120 h, time 5 day
[10] = Toxicity in Balb/c mouse infected with methicillin-resistant Staphylococcus aureus USA300 assessed as hemorrhage at 25 mg/kg, ip administered 2 days post infection twice daily and measured after 5 days post compound treatment by H and E staining based histopathological analysis; type: organism-based; conditions: in vivo, 120 h, time 5 day

SMILES	MIC (Staphylococcus aureus [1]) [µg/mL]	MIC (Staphylococcus aureus [2]) [µg/mL]	other results
O=C(Nc1nnc(-c2ccc(C(F)(F)F)cc2)o1)c1ccc(S(=O)(=O)N2CCCCC2)cc1	2 (≈ 4.16 µM)	2 (≈ 4.16 µM)	–
C/C(=C\C(=O)OCCCCCCCCC(=O)O)C[C@@H]1OC[C@H](C[C@@H]2O[C@H]2[C@@H](C)[C@H](C)O)[C@@H](O)[C@H]1O [MUPIROCIN]	–	–	Activity [3]: 98.8%; Activity [4]: Toxic; Activity [5]: Toxic; Activity [6]: Toxic
O=C(Nc1nnc(-c2ccc(C(F)(F)F)cc2)o1)c1ccc(S(=O)(=O)N2CCCC2)cc1	2 (≈ 4.29 µM)	2 (≈ 4.29 µM)	–
CN(C)S(=O)(=O)c1ccc(C(=O)Nc2nnc(-c3ccc(C(F)(F)F)cc3)o2)cc1	16 (≈ 36.3 µM)	16 (≈ 36.3 µM)	–
CC1CCCN(S(=O)(=O)c2ccc(C(=O)Nc3nnc(-c4ccc(C(F)(F)F)cc4)o3)cc2)C1 (stereo unspecified)	2 (≈ 4.04 µM)	2 (≈ 4.04 µM)	–
CCC[C@@H]1C[C@@H](C(=O)N[C@@H]([C@H]2O[C@H](SC)[C@H](O)[C@@H](O)[C@H]2O)[C@H](C)Cl)N(C)C1 [CLINDAMYCIN]	–	–	Activity [7]: Toxic; Activity [8]: 93.4%; Activity [9]: Toxic; Activity [10]: Toxic

Second part, led by results:

MIC (Staphylococcus aureus [1]) [µg/mL]	MIC (Staphylococcus aureus [2]) [µg/mL]	SMILES	other results
1 (≈ 2.02 µM)	1 (≈ 2.02 µM)	CC1CCN(S(=O)(=O)c2ccc(C(=O)Nc3nnc(-c4ccc(C(F)(F)F)cc4)o3)cc2)CC1	–
2 (≈ 4.06 µM)	2 (≈ 4.06 µM)	O=C(Nc1nnc(-c2ccc(C(F)(F)F)cc2)o1)c1ccc(S(=O)(=O)N2C[C@@H]3CC[C@H]2C3)cc1	–
2 (≈ 4.04 µM)	2 (≈ 4.04 µM)	CC1CCCCN1S(=O)(=O)c1ccc(C(=O)Nc2nnc(-c3ccc(C(F)(F)F)cc3)o2)cc1 (stereo unspecified)	–
> 64	> 64	C[C@@H]1C[C@H](C)CN(S(=O)(=O)c2ccc(C(=O)N(C)c3nnc(-c4ccc(C(F)(F)F)cc4)o3)cc2)C1	–
4 (≈ 8.84 µM)	4 (≈ 8.84 µM)	O=C(Nc1nnc(-c2ccc(C(F)(F)F)cc2)o1)c1ccc(S(=O)(=O)NC2CC2)cc1	–
